A number with no mark means an inactive call. Results filed as inconclusive are left out. Calls of active or inactive are those of the source.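 The calls were made as follows, unless noted: active = cell viability at or below a set limit in both duplicate runs, the limit being the all-compound median minus 4 SD (cut at about 23% in these data, passing the limit was not always enough); inconclusive = no clear call, values can overlap the other calls; inactive = the rest.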
Experiments:
[1] = OD615 S. cerevisiae growth inhibition, permissive medium, pilot counter-assay, permissive growth control for S. cerevisiae lifespan shortening project (AID 705;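 active = growth inhibition above 25% in both replicates, a cutoff set 3 SD above the mean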); details: OD615, 24 h, at 10 µM, stronger effect = higher value
Summary of the method: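 Material: engineered DeaD yeast; Compound: one dose 10 µM, DMSO 0.25% final; Detection: absorbance (optical density) at 615 nm; Buffer or medium: permissive raffinose/galactose medium; Timing: 24 h exposure, 30 °C.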

[2] = Restrictive medium S. cerevisiae growth inhibition, OD615, pilot screen of yeast lifespan reduction project, restrictive growth control (AID 706;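 active = growth inhibition above a set limit, 3 SD over mean compound inhibition, in both replicates, cut at about 43% in these data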;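 also: modified DeaD lifespan yeast strain shifted to restrictive glucose medium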); details: OD615, 48 h, at 10 µM, stronger effect = higher value
Summary of the method: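 Buffer or medium: restrictive glucose medium (CSMM-D); test system: modified S. cerevisiae; doses: single dose of 10 µM compound final, 0.25% DMSO; schedule: 48 h compound exposure at 30 °C; detection: absorbance (optical density) measured at 615 nm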

[3] = viability gain of MRP-1-high H69AR cells under doxorubicin, pilot screen, MRP-1 activator project, CellTiter-Glo, duplicate (AID 807;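 active = viability increase at or above a cutoff of the median across tested compounds plus 3 SD, cut at about 8.5% in these data, passing the limit was not always enough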;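 also: compound pretreatment 18-22 h then 72 h combined with doxorubicin; 0% = doxorubicin alone and 100% = vehicle without doxorubicin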); details: H69AR viability with doxorubicin, CellTiter-Glo luminescence; at 10 µM; stronger effect = higher value
[4] = growth suppression of beta-catenin knockout HCT116, pilot screen, human colon tumor cells (AID 823); details: CellTiter-Glo, 60 h, at 10 µM, stronger effect = lower value;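 also: 0% = wells killed by 20 µM Hyamine and 100% = untreated DMSO cell wells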
[5] = growth suppression of PTEN-deleted HCT116, pilot screen, cell-based, HCT116 clonal line, CellTiter-Glo (AID 824;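 active = viability at or below 27.92% in each of two runs, the all-compound median minus 4 SD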;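 also: 0% = 20 µM Hyamine control and 100% = vehicle cell control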); details: 60 h, at 10 µM, stronger effect = lower value
[6] = inhibitors of the yeast RAM network, pilot screen, dse1pr::URA3 reporter, 5-FOA selection (AID 869;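 active = inhibition over a set limit, the all-compound mean plus 3 SD, in both replicate runs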;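 also: 0% = DMSO wells with no growth and 100% = 10 µM 1-NA-PP1 with full growth; RAM network block rescues cells from 5-FOA so hits raise OD615 growth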); details: S. cerevisiae dse1pr::URA3 5-FOA growth, OD615, 2 d; at 10 µM; stronger effect = higher value; strain carries analog-sensitive mutant Cbk1 kinase
[7] = RAM signaling pathway blockade in yeast – S. cerevisiae, Pdr1DBD-CYC8 efflux-inhibited sensitized strain, primary screen (AID 1298;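 active = RAM network inhibition above 8.4% in each of two replicates, 3 SD over the compound average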;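 also: 0% = DMSO untreated cells without growth and 100% = 10 µM 1-NA-PP1 full growth; higher means more yeast growth rescued from 5-FOA killing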); details: S. cerevisiae cbk1-as DSE1-URA3 strain, 5-FOA growth OD615, 2 d; at 50 µM; stronger effect = higher value

Row | Compound | growth inhibition [1] | growth inhibition [2] | viability increase [3] [%] | viability [4] | viability [5] | inhibition [6] [%] | RAM network inhibition [7] [%]
1 | CC(=O)N1CCC(Nc2ccc(C)cc2)CC1 | -15.6% | -9.18% | 0.99 | 101% | 97.3% | -0.41 | 1.48
2 | CCn1c(CNC(=O)C(C)(C)C)nc2ccccc21 | -13.2% | -10.8% | -1.1 | 104% | 101% | 1.73 | 1.9
3 | CCCc1ccc(Oc2c(-c3ccc(O)c(C)c3O)n[nH]c2C)cc1 | 93.6% (active) | 87.5% (active) | -2.16 | 72.3% | 74.3% | -2.1 | -1.26
4 | COc1ccc(-c2nc(CS(=O)CC(=O)NCc3ccco3)c(C)o2)cc1OC (centres undefined) | 1.38% | -5.82% | -4.57 | 83.4% | 84.6% | 0.205 | 4.18
5 | Cn1c(C(=O)N2CCN(C(=O)c3ccco3)CC2)cc2c(=O)n(C)c3ccccc3c21 | -3.88% | 5.88% | -4.21 | 92.9% | 87% | 0.83 | 2.87
6 | CSC1=NCCN1C(=O)C(C)Oc1ccccc1 (centres undefined) | 1.44% | -0.77% | 1.74 | 101% | 99.2% | 0.34 | 0.46
7 | COc1cc(OC)cc(C(=O)Nn2cc(C(=O)N3CCN(C)CC3)c3ccccc3c2=O)c1 | -6.21% | -7.65% | -0.92 | 105% | 93.1% | 1.17 | 3.86
8 | CCOc1ccc(-n2c(SCC(=O)Nc3ccc4c(c3)OCO4)nc3c(c2=O)SCC3)cc1 | 3.25% | -5.91% | -1.65 | 92.5% | 86.5% | 1.83 | 4.16
9 | COc1ccc2occ(C(=O)c3ccc(N=C(C)N(C)C)cc3)c2c1 | -7.86% | -16.5% | -1.53 | 58.4% | 70.1% | 1.21 | 0.89
10 | COC(=O)c1coc(-c2ccc(C)cc2)c1C(=O)OC | -4.24% | 2% | 0.08 | 88.6% | 95.9% | 0.11 | 3.96
11 | CC1(C)CC(=O)N(c2ccccc2)C1(C)O (centres undefined) | -8.08% | -4.3% | 0.17 | 93.7% | 104% | 0.395 | 1.53
12 | CCOC(=O)Cc1csc(NC(=O)Nc2ccccc2)n1 | -11.8% | -12.1% | -0.81 | 53.2% | 53.2% | 0.665 | 4.19
13 | O=C(O)CCCC(=O)Nc1ccc(Cl)c(Cl)c1 | 4.12% | -2% | -0.13 | 95.4% | 98.1% | 0.165 | 1.64
14 | Nc1c(C(=O)Nc2ccc3c(c2)OCCO3)nnn1CCc1ccccc1 | -3.04% | 3.6% | -5.88 | 39.1% | 35.4% | 1.43 | 7.68
15 | O=C(OCCN1C(=O)c2ccccc2C1=O)c1cc2ccccc2o1 | -11.6% | -4.04% | 0.07 | 97.3% | 99.1% | 2.92 | 3.68
16 | C=CCNc1ncnc2ccc(Br)cc12 | 2.36% | 9.25% | -5.67 | 84.1% | 75.8% | 1.87 | 4.09
17 | Nc1nc2n(n1)C(c1ccco1)CC(c1ccc(F)cc1)N2 (centres undefined) | -0.245% | 11.6% | 1.69 | 98.4% | 101% | 0.45 | 4.49
18 | CCOC(=O)CN1CC23C=CC(O2)C(C(=O)NCc2ccc(C)cc2)C3C1=O (centres undefined) | -6.12% | -3.33% | -0.1 | 99.5% | 109% | 1.29 | 1.3
19 | O=S(=O)(c1cccs1)n1nnc2ccccc21 | -1.66% | -8.55% | -0.18 | 103% | 105% | 1.33 | 0.48
20 | O=C(Nc1cccnc1)c1cc(-c2ccc(Br)cc2)on1 | -9.68% | -9.79% | 0.92 | 100% | 95.9% | 0.76 | 6.96
21 | Cc1cc(NC(=O)c2cc(-c3cccs3)nc3ccccc23)no1 | 3.04% | -5.12% | -6.62 | 29.3% | 30.9% | 2.11 | 8.27
22 | CCOC(=O)c1[nH]c2ccccc2c1NC(=O)c1ccc2c(c1)OCO2 | -2.92% | -6.88% | -4.72 | 85.6% | 85.6% | 1.8 | 2.88
23 | CC(=O)Nc1sc(C)c(C)c1CN1CCN(S(=O)(=O)c2ccccc2)CC1 | -1.31% | -23.5% | -2.28 | 88.5% | 85% | -0.365 | 1.74
24 | Brc1cccc(-c2nc(-c3ccncc3)no2)c1 | -7.69% | 7.9% | -3.4 | 90.4% | 80% | -0.445 | 3.3

Row | Compound | growth inhibition [1] | growth inhibition [2] | viability increase [3] [%] | viability [4] | viability [5] | inhibition [6] [%] | RAM network inhibition [7] [%]
25 | Cc1sc2ncnc(SCC(=O)c3cccs3)c2c1C | 6.02% | 10.6% | -1.23 | 100% | 94.3% | 0.73 | 3.92
26 | O=C(O)CCC(=O)N1CCc2cc(S(=O)(=O)N3CCC(Cc4ccccc4)CC3)ccc21 | -6.24% | 0.935% | -2.63 | 97.8% | 82.2% | 1.47 | 3.85
27 | Cc1nc(N2CCN(c3ccccc3)CC2)c2c3c(sc2n1)CCC3 | -0.345% | 29.8% | 3 | 73.8% | 81.5% | 1.38 | 1.62
28 | COc1ccc(OC)c(NC(=O)c2cnc3n(c2=O)CCS3)c1 | -1.9% | -0.45% | -1.5 | 100% | 95.9% | 2.48 | 7.21
29 | C=CCn1c(SCCCc2ccccc2)nc2c1c(=O)[nH]c(=O)n2C | 5.96% | 6.29% | -5.7 | 67.8% | 65.2% | 0.525 | 4.94
30 | O=C(C1CCCCC1)N1CCN(c2ncccn2)CC1 | -3.77% | -0.05% | 0.21 | 101% | 102% | 1.31 | 2.41
31 | CS(=O)(=O)Nc1ccccc1Oc1ccccc1 | -4.92% | 2.56% | -0.66 | 97.5% | 92.8% | -0.23 | -0.46
32 | Cc1ccc(-c2noc(CSc3nnnn3C3CCCCC3)n2)cc1 | -16.1% | -13.6% | -1.39 | 89.8% | 84% | 0.525 | 5.16
33 | CC(=O)N(c1ccc(C)cc1)C1C=CS(=O)(=O)C1 (centres undefined) | -8.96% | 7.8% | -0.41 | 101% | 105% | 0.6 | 7.21
34 | COC(=O)c1ccc(NC(=O)CSc2nnc(-c3ccncc3)n2N)cc1 | -4.88% | -14.8% | -1.74 | 95.7% | 97.4% | 0.805 | 0.26
35 | O=C(c1c(Cl)nc2sccn12)N1CCN(c2cccc(Cl)c2)CC1 | 0.85% | 18.6% | -4.96 | 13.8% (active) | 17.8% (active) | 0.91 | 5.21
36 | COc1ccc(Nc2nc(N)nc(CN3CCc4ccccc4C3)n2)cc1 | -5.29% | -14.9% | -5.38 | 44.7% | 48.4% | 0.725 | 4.84
37 | CCSc1nnc(NC(=O)CSc2nc3c(c(=O)n2CCOC)SC(C)C3)s1 (centres undefined) | -5.35% | -1.1% | -2.95 | 94.1% | 94.4% | 2.09 | 7.38
38 | Cc1ccc2cc(CCNC(=O)C(C)(C)C)c(=O)[nH]c2c1 | -5.49% | -13.2% | 0.4 | 105% | 97.5% | 0.125 | 3.53
39 | O=C1c2ccccc2C(Nc2ccc3c(c2)OCCO3)N1c1ccccn1 (centres undefined) | -10.6% | -13.5% | -1.97 | 81.5% | 85.6% | 1.86 | 4.05
40 | O=C(Nc1nc2cc3c(cc2s1)OCO3)C1=COCCO1 | -9.14% | -31.3% | -6.84 | 45.8% | 41.3% | 1.75 | 5.3
41 | COC(=O)c1ccsc1NC(=O)C1COc2ccccc2O1 (centres undefined) | 6.25% | 8.76% | -1.07 | 92.4% | 85.5% | 0.425 | 8.05
42 | Nn1c(SCC(=O)Nc2ccc(F)cc2)nnc1-c1ccccn1 | -4.5% | 0.845% | -0.55 | 109% | 95.7% | 1.88 | 0.9
43 | COc1ccc(OC)c2sc(NC(=O)C3=COCCO3)nc12 | -14.8% | 0.525% | -2.76 | 93% | 90.9% | 0.98 | 3.16
44 | COc1ccc(-n2c(Cn3c(=O)sc4ccccc43)nnc2SCC(=O)N2CCCC2)cc1 | -1.82% | 17.8% | 0.25 | 104% | 102% | 1.5 | 3.39
45 | Cc1csc(NC(=O)CNS(=O)(=O)c2cccs2)n1 | -4.12% | -18.9% | -2.55 | 93.4% | 86.8% | 0.795 | 2.18
46 | CCN1CCN(CC(=O)Nc2ccc3c(c2)OCCO3)C(=O)C1=O | 2.63% | 10.1% | 1.13 | 105% | 103% | 0.675 | 2.49
47 | CN(CCCC(=O)Nc1nccs1)S(=O)(=O)c1ccc(Cl)cc1 | -0.375% | 0.355% | -1.24 | 110% | 97.7% | 1.51 | 0.41

Reference: PubChem BioAssay
